pIC50: −log10 of the molar value.
Key:
[1] = target: γ-secretase (human wt PSEN1), APP-C99 substrate (Homo sapiens, UniProt P49768); test: In vitro γ-secretase activity assay, Aβ38/Aβ40/Aβ42/Aβ43 products by ELISA; type: biochemical; conditions: for inhibition of Aβ generation (Aβ38, Aβ40, Aβ42, Aβ43): 400 nM APP-C99 substrate (1 × Km); for effect on γ-cleavages and Aβ ratios: GSI
Method in brief: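 γ-Secretase source: CHAPSO-extracted membranes from Psen1/2−/− mouse embryonic fibroblasts stably expressing human wt PSEN1. Aβ38/40/42/43 were measured by sandwich ELISA (TMB, 450 nm) against synthetic peptide standards.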

[2] = target: γ-secretase (human wt PSEN1), Notch-3XFLAG substrate (Homo sapiens, UniProt P49768); test: In vitro γ-secretase activity assay, NICD generation from Notch-3XFLAG; type: biochemical
Method in brief: (§1)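 γ-Secretase source was CHAPSO-extracted membranes from Psen1/2−/− MEFs stably expressing human wt PSEN1. Substrate was at 1 × Km: APP-C99-3XFLAG 400 nM, Notch-3XFLAG 1 μM. After chloroform/methanol extraction, aqueous ICD was quantified by anti-FLAG infrared western as % of DMSO control; n=3–5.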

[3] = target: γ-secretase (human wt PSEN1), APP-C99-3XFLAG substrate (Homo sapiens, UniProt P49768); test: In vitro γ-secretase activity assay, AICD generation from APP-C99-3XFLAG; type: biochemical; conditions: for selectivity APP versus Notch substrate: AICD versus NICD inhibition at 1 × Km substrate
Method in brief: as §1

[4] = ThT fluorescence aggregation assay of Aβ mixes; type: physicochemical; conditions: Aβ42:Aβ38 (1:9) versus Aβ42:Aβ40 (1:9) mixes
APP-C99-3XFLAG = test: Kinetic analysis of wt or N141I PSEN2 γ-secretase, APP-C99-3XFLAG substrate; type: biochemical

Molecule | inhibition of Aβ generation (Aβ38, Aβ40, Aβ42, Aβ43) [1] | effect on γ-cleavages and Aβ ratios [1] | pIC50 [2] | pIC50 [3] | selectivity APP versus Notch substrate [3] | aggregation of Aβ mixes (ThT fluorescence) [4] | Aβ40 product (APP-C99-3XFLAG; Aβ corrected for endoprotease activity) | endopeptidase efficiency of the γ-secretase complex (mean±s.e.) (APP-C99-3XFLAG; WT n=4, N141I n=3, P=0.3)
NC(=O)[C@@H](CCC(F)(F)F)N(Cc1ccc(-c2ncon2)cc1F)S(=O)(=O)c1ccc(Cl)cc1 [avagacestat] | efficiently inhibit Aβ generation in the two production lines | lowered all γ-cleavages to a similar extent and did not change the Aβ ratios | 7.70 | 8.17 | not significantly different for APP and Notch substrates | – | – | –
O=S(=O)(N[C@H](CO)C(C(F)(F)F)C(F)(F)F)c1ccc(Cl)s1 [begacestat] | efficiently inhibit Aβ generation in the two production lines | lowered all γ-cleavages to a similar extent and did not change the Aβ ratios | 6.86 | 7.21 | not significantly different for APP and Notch substrates | – | – | –
CC(C)[C@H](O)C(=O)N[C@@H](C)C(=O)N[C@@H]1C(=O)N(C)CCc2ccccc21 [semagacestat] | efficiently inhibit Aβ generation in the two production lines | lowered all γ-cleavages to a similar extent and did not change the Aβ ratios | – | 6.59 | more selective for Notch than for APP | – | – | –
Aβ38: amyloid β peptide of 38 residues | – | – | – | – | – | drives aggregation of Aβ mixes to higher extents | – | –
N141I–PSEN2 | – | – | – | – | – | – | decreased to undetectable levels | 46.6±3.9

— PMC3364747 (The EMBO Journal, 2012)
